Data published in ChEMBL document CHEMBL1154352, “Toll-like receptor 7 selective synthetic oligoribonucleotide agonists: synthesis and structure-activity relationship studies” (J Med Chem, 2009).
Activity calls are given as the source filed them. The calls are words filed in the database; no cut-off is given here.

Assays:
[1] = species on record: Homo sapiens; experiment: Immunostimulatory activity in human pDC assessed as induction of IL6 at 100 ug/ml after 24 hrs; type: functional
In short: (§1)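 Human pDCs plated at 1 × 10^6 cells/mL; compounds in PBS added, 37 °C for 24 h; supernatant cytokines/chemokines by human Luminex multiplex kit.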

[2] = species on record: Homo sapiens; experiment: Immunostimulatory activity in human mDC assessed as induction of IFNalpha at 100 ug/ml after 24 hrs; type: functional
In short: (§2)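 Human mDCs isolated from PBMCs by CD19+ B-cell depletion then BDCA1 positive selection; plated at 1 × 10^6 cells/mL, compounds in PBS, 37 °C for 24 h; supernatant cytokines by human Luminex multiplex. Representative of four independent experiments.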

[3] = species on record: Homo sapiens; experiment: Immunostimulatory activity in human mDC assessed as induction of TNFalpha at 100 ug/ml after 24 hrs; type: functional; in short: as §2
[4] = test system: PBMC; experiment: Immunomodulatory activity in human PBMC assessed as induction of IFN-alpha at 100 ug/ml after 24 hrs
[5] = species on record: Homo sapiens; experiment: Immunostimulatory activity in human mDC assessed as induction of IL6 at 100 ug/ml after 24 hrs; type: functional; in short: as §2
[6] = test system: PBMC; experiment: Immunomodulatory activity in human PBMC assessed as induction of MIP1beta after 24 hrs; type: functional, cell-based
In short: (§3)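 Human PBMCs plated at 5 × 10^6 cells/mL; compounds dissolved in PBS added at various concentrations, 37 °C for 24 h. Supernatant cytokines/chemokines quantified with human Luminex multiplex kit.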

[7] = test system: PBMC; experiment: Immunomodulatory activity in human PBMC assessed as induction of MCP1 after 24 hrs; type: functional, cell-based; in short: as §3
[8] = test system: PBMC; experiment: Immunomodulatory activity in human PBMC assessed as induction of IL1-beta at 50 ug/ml after 24 hrs; type: functional, cell-based; in short: as §3
[9] = test system: PBMC; experiment: Immunomodulatory activity in human PBMC assessed as induction of MIP1alpha at 50 ug/ml after 24 hrs; type: functional, cell-based; in short: as §3
[10] = molecular target: Toll-like receptor 3 (Homo sapiens) (UniProt O15455); experiment: Activation of human TLR3 expressed in HEK293 assessed as induction of NF-kappaB activity reporter gene assay; type: cell-based
Sequence of Toll-like receptor 3 (Homo sapiens) (O15455 whole entry): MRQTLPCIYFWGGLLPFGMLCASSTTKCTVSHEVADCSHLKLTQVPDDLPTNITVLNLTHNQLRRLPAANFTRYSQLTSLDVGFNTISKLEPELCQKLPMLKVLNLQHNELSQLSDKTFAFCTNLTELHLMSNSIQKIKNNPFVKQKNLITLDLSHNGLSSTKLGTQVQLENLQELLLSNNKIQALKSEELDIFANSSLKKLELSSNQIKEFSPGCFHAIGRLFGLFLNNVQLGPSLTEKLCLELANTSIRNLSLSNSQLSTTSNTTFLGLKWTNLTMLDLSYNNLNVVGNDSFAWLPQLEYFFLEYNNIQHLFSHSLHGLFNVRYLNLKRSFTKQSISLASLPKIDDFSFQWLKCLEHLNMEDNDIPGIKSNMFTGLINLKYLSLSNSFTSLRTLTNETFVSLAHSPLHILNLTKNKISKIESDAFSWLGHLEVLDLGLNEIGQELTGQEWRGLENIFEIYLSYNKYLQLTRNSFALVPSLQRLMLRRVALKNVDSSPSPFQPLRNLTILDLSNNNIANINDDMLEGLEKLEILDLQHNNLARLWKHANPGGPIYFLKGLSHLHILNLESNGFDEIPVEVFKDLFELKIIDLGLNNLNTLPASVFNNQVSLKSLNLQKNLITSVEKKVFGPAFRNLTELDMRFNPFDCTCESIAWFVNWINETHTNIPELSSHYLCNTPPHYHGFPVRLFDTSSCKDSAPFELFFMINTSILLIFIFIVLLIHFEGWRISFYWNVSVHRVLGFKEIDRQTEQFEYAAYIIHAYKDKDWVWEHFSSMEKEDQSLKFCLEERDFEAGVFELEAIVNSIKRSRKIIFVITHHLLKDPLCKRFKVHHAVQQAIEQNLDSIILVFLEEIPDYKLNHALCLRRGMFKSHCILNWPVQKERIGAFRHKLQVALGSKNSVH

[11] = test system: PBMC; experiment: Immunomodulatory activity in human PBMC assessed as induction of IP10 at 50 ug/ml after 24 hrs; type: functional, cell-based; in short: as §3
[12] = test system: PBMC; experiment: Immunomodulatory activity in human PBMC assessed as induction of IFNalpha after 24 hrs; type: functional, cell-based; in short: as §3
[13] = test system: PBMC; experiment: Immunomodulatory activity in human PBMC assessed as induction of MCP1 at 50 ug/ml after 24 hrs; type: functional, cell-based; in short: as §3
[14] = test system: PBMC; experiment: Immunomodulatory activity in human PBMC assessed as induction of TNFalpha at 50 ug/ml after 24 hrs; type: functional, cell-based; in short: as §3
[15] = test system: Mus musculus; experiment: Immunomodulatory activity in C57BL/6 mouse assessed as induction of IL12 release at 25 mg/kg, sc after 2 hrs by ELISA; type: functional, organism-based; set-up: dose 25 mg/kg
In short: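 Female C57BL/6 wild-type mice, 5–8 weeks old, n=3; compounds given subcutaneously at 10 or 25 mg/kg. Retro-orbital blood at 2 h; serum cytokines by mouse Luminex multiplex or IL-12 ELISA.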

[16] = test system: PBMC; experiment: Immunomodulatory activity in human PBMC assessed as induction of IL10 after 24 hrs; type: functional, cell-based; in short: as §3
[17] = test system: PBMC; experiment: Immunomodulatory activity in human PBMC assessed as induction of TNFalpha after 24 hrs; type: functional, cell-based; in short: as §3
[18] = test system: PBMC; experiment: Immunomodulatory activity in human PBMC assessed as induction of IL6 after 24 hrs; type: functional, cell-based; in short: as §3
[19] = test system: PBMC; experiment: Immunomodulatory activity in human PBMC assessed as induction of MIP1beta at 50 ug/ml after 24 hrs; type: functional, cell-based; in short: as §3
[20] = molecular target: T1, Toll-like receptor 9 (Mus musculus) (UniProt Q9EQU3); experiment: Activation of mouse TLR9 expressed in HEK293 assessed as induction of NF-kappaB activity reporter gene assay; type: cell-based
T1 sequence (whole entry): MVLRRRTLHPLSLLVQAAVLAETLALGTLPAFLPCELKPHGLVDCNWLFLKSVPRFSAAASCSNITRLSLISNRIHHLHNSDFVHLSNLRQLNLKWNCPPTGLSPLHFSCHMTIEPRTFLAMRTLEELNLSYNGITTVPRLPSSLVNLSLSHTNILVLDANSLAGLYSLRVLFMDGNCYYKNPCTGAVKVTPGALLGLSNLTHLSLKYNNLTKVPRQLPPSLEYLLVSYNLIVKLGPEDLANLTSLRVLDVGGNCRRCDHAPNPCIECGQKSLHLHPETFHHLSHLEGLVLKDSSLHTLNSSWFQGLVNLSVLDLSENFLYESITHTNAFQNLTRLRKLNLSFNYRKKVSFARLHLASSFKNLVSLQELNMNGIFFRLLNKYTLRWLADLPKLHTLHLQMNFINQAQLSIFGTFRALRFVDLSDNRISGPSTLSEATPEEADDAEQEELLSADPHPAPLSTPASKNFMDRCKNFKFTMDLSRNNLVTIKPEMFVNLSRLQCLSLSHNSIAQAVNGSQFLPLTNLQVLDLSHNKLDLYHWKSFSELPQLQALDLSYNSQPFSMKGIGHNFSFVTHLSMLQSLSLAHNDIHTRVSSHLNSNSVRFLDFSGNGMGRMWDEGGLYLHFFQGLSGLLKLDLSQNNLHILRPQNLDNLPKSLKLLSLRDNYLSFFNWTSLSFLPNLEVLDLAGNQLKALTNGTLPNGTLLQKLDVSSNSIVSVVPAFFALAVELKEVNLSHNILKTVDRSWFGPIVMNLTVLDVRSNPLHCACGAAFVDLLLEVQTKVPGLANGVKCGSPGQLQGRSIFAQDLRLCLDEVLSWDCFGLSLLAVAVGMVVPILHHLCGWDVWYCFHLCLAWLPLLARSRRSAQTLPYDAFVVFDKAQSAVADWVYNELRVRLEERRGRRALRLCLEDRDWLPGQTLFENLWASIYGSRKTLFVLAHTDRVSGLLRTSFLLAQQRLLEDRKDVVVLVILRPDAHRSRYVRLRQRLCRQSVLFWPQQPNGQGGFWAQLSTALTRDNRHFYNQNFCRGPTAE

[21] = species on record: Homo sapiens; experiment: Immunostimulatory activity in human mDC assessed as induction of IL12 at 100 ug/ml after 24 hrs; type: functional; in short: as §2
[22] = test system: PBMC; experiment: Immunomodulatory activity in human PBMC assessed as induction of IFNalpha at 50 ug/ml after 24 hrs; type: functional, cell-based; in short: as §3
[23] = species on record: Homo sapiens; experiment: Immunostimulatory activity in human pDC assessed as induction of IP10 at 100 ug/ml after 24 hrs; type: functional; in short: as §1
[24] = species on record: Homo sapiens; experiment: Immunostimulatory activity in human pDC assessed as induction of IFNalpha at 100 ug/ml after 24 hrs; type: functional; in short: as §1
[25] = test system: PBMC; experiment: Immunomodulatory activity in human PBMC assessed as induction of IL12 at 100 ug/ml after 24 hrs; type: functional, cell-based; in short: as §3
[26] = test system: PBMC; experiment: Immunomodulatory activity in human PBMC assessed as induction of IL12 at 50 ug/ml after 24 hrs; type: functional, cell-based; in short: as §3
[27] = species on record: Homo sapiens; experiment: Immunostimulatory activity in human mDC assessed as induction of IP10 at 100 ug/ml after 24 hrs; type: functional; in short: as §2
[28] = test system: PBMC; experiment: Immunomodulatory activity in human PBMC assessed as induction of MIP1alpha after 24 hrs; type: functional, cell-based; in short: as §3
[29] = test system: PBMC; experiment: Immunomodulatory activity in human PBMC assessed as induction of IL6 at 50 ug/ml after 24 hrs; type: functional, cell-based; in short: as §3

Activity [10]: inactive | Activity [20]: inactive
SMILES: Nc1ccn([C@@H]2O[C@H](COP(=O)(S)O[C@H]3[C@@H](O)[C@H](n4cnc5c(N)ncnc54)O[C@@H]3COP(=O)(S)O[C@H]3[C@@H](O)[C@H](n4ccc5c(=O)[nH]c(N)nc54)O[C@@H]3COP(=O)(S)O[C@H]3[C@@H](O)[C@H](n4ccc(=O)[nH]c4=O)O[C@@H]3COP(=O)(S)O[C@H]3[C@@H](O)[C@H](n4ccc5c(=O)[nH]c(N)nc54)O[C@@H]3COP(=O)(S)O[C@H]3[C@@H](O)[C@H](n4cnc5c(N)ncnc54)O[C@@H]3COP(=O)(S)O[C@H]3[C@@H](O)[C@H](n4cnc5c(N)ncnc54)O[C@@H]3CO)[C@@H](OP(=O)(S)OC[C@H]3O[C@@H](n4ccc5c(=O)[nH]c(N)nc54)[C@H](O)[C@@H]3OP(=O)(S)OC[C@H]3O[C@@H](n4ccc(N)nc4=O)[C@H](O)[C@@H]3OP(=O)(S)OC[C@H]3O[C@@H](n4ccc(=O)[nH]c4=O)[C@H](O)[C@@H]3OP(=O)(S)OC[C@H]3O[C@@H](n4ccc(=O)[nH]c4=O)[C@H](O)[C@@H]3OP(=O)(S)OCC(O)COP(=O)(S)O[C@H]3[C@@H](O)[C@H](n4ccc(=O)[nH]c4=O)O[C@@H]3COP(=O)(S)O[C@H]3[C@@H](O)[C@H](n4ccc(=O)[nH]c4=O)O[C@@H]3COP(=O)(S)O[C@H]3[C@@H](O)[C@H](n4ccc(N)nc4=O)O[C@@H]3COP(=O)(S)O[C@H]3[C@@H](O)[C@H](n4ccc5c(=O)[nH]c(N)nc54)O[C@@H]3COP(=O)(S)O[C@H]3[C@@H](O)[C@H](n4ccc(N)nc4=O)O[C@@H]3COP(=O)(S)O[C@H]3[C@@H](O)[C@H](n4cnc5c(N)ncnc54)O[C@@H]3COP(=O)(S)O[C@H]3[C@@H](O)[C@H](n4ccc5c(=O)[nH]c(N)nc54)O[C@@H]3COP(=O)(S)O[C@H]3[C@@H](O)[C@H](n4ccc(=O)[nH]c4=O)O[C@@H]3COP(=O)(S)O[C@H]3[C@@H](O)[C@H](n4ccc5c(=O)[nH]c(N)nc54)O[C@@H]3COP(=O)(S)O[C@H]3[C@@H](O)[C@H](n4cnc5c(N)ncnc54)O[C@@H]3COP(=O)(S)O[C@H]3[C@@H](O)[C@H](n4cnc5c(N)ncnc54)O[C@@H]3CO)[C@H]2O)c(=O)n1 (some centres undefined)
Activity [1]: Active | Activity [2]: Active | Activity [3]: Active | IFN-alpha [4]: 204 pg/mL | Activity [5]: Active | Activity [6]: Dose-dependent effect | Activity [7]: Dose-dependent effect | Activity [8]: 105 pg/mL | Activity [9]: 2540 pg/mL | Activity [11]: 629 pg/mL | Activity [12]: Dose-dependent effect | Activity [13]: 51500 pg/mL | Activity [14]: 57 pg/mL | Activity [15]: Active | Activity [16]: Dose-dependent effect | Activity [17]: Dose-dependent effect | Activity [18]: Dose-dependent effect | Activity [19]: 6230 pg/mL | Activity [21]: Active | Activity [22]: 209 pg/mL | Activity [23]: Active | Activity [24]: Active | Activity [25]: 352 pg/mL | Activity [26]: 316 pg/mL | Activity [27]: Active | Activity [28]: Dose-dependent effect | Activity [29]: 1300 pg/mL
